Results as given in ChEMBL document CHEMBL4715736, “Identification of anticancer agents based on the thieno[2,3-b]pyridine and 1H-pyrazole molecular scaffolds” (2016).

Columns and labels:
Type in all cases: functional
[1] = test system: SF-295; test: Growth inhibition of human SF-295 cells assessed as cell growth at 0.01 uM incubated for 48 hrs by sulforhodamine B assay relative to control; settings: read-out: Activity
[2] = test system: MDA-MB-435; test: Growth inhibition of human MDA-MB-435 cells assessed as cell growth at 0.01 uM incubated for 48 hrs by sulforhodamine B assay relative to control; settings: read-out: Activity
[3] = test system: SK-MEL-28; test: Growth inhibition of human SK-MEL-28 cells assessed as cell growth at 0.01 uM incubated for 48 hrs by sulforhodamine B assay relative to control; settings: read-out: Activity
[4] = test system: OVCAR-8; test: Growth inhibition of human OVCAR-8 cells assessed as cell growth at 0.01 uM incubated for 48 hrs by sulforhodamine B assay relative to control; settings: read-out: Activity
[5] = test system: DU-145; test: Growth inhibition of human DU-145 cells assessed as cell growth at 0.01 uM incubated for 48 hrs by sulforhodamine B assay relative to control; settings: read-out: Activity
Summary of the method: (§1)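 NCI Developmental Therapeutics Program NCI60 panel. Compounds that were active in the 10 µM one-dose screen went on to dose–response testing. Growth at each concentration is expressed relative to untreated control (100%). GI50 (concentration giving 50% of maximal inhibition of proliferation) and TGI (concentration giving total growth inhibition) were derived from the curves.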

[6] = test system: MDA-MB-231; test: Growth inhibition of human MDA-MB-231 cells assessed as cell growth at 0.01 uM incubated for 48 hrs by sulforhodamine B assay relative to control; settings: read-out: Activity
[7] = test system: T47D; test: Growth inhibition of human T47D cells assessed as cell growth at 0.01 uM incubated for 48 hrs by sulforhodamine B assay relative to control; settings: read-out: Activity
[8] = test system: CCRF-CEM; test: Growth inhibition of human CCRF-CEM cells assessed as cell growth at 0.1 uM incubated for 48 hrs by sulforhodamine B assay relative to control; settings: read-out: Activity; summary of the method: as §1
[9] = test system: HOP-92; test: Growth inhibition of human HOP-92 cells assessed as cell growth at 0.1 uM incubated for 48 hrs by sulforhodamine B assay relative to control; settings: read-out: Activity
[10] = test system: SF-268; test: Growth inhibition of human SF-268 cells assessed as cell growth at 0.1 uM incubated for 48 hrs by sulforhodamine B assay relative to control; settings: read-out: Activity
[11] = test system: Malme-3M; test: Growth inhibition of human Malme-3M cells assessed as cell growth at 0.1 uM incubated for 48 hrs by sulforhodamine B assay relative to control; settings: read-out: Activity
[12] = test system: MDA-MB-435; test: Growth inhibition of human MDA-MB-435 cells assessed as cell growth at 0.1 uM incubated for 48 hrs by sulforhodamine B assay relative to control; settings: read-out: Activity
[13] = test system: MOLT-4; test: Growth inhibition of human MOLT-4 cells assessed as cell growth at 1 uM incubated for 48 hrs by sulforhodamine B assay relative to control; settings: read-out: Activity
[14] = test system: SF-539; test: Growth inhibition of human SF-539 cells assessed as cell growth at 1 uM incubated for 48 hrs by sulforhodamine B assay relative to control; settings: read-out: Activity
[15] = test system: LOX IMVI; test: Growth inhibition of human LOX IMVI cells assessed as cell growth at 1 uM incubated for 48 hrs by sulforhodamine B assay relative to control; settings: read-out: Activity
[16] = test system: Malme-3M; test: Growth inhibition of human Malme-3M cells assessed as cell growth at 1 uM incubated for 48 hrs by sulforhodamine B assay relative to control; settings: read-out: Activity
[17] = test system: NCI/ADR-RES; test: Growth inhibition of human NCI/ADR-RES cells assessed as cell growth at 1 uM incubated for 48 hrs by sulforhodamine B assay relative to control; settings: read-out: Activity
[18] = test system: BT-549; test: Growth inhibition of human BT-549 cells assessed as cell growth at 1 uM incubated for 48 hrs by sulforhodamine B assay relative to control; settings: read-out: Activity
[19] = test system: T47D; test: Growth inhibition of human T47D cells assessed as cell growth at 1 uM incubated for 48 hrs by sulforhodamine B assay relative to control; settings: read-out: Activity
[20] = test system: HT-29; test: Growth inhibition of human HT-29 cells assessed as cell growth at 100 uM incubated for 48 hrs by sulforhodamine B assay relative to control; settings: read-out: Activity
[21] = test system: SK-MEL-28; test: Growth inhibition of human SK-MEL-28 cells assessed as cell growth at 100 uM incubated for 48 hrs by sulforhodamine B assay relative to control; settings: read-out: Activity
[22] = test system: IGROV-1; test: Growth inhibition of human IGROV-1 cells assessed as cell growth at 100 uM incubated for 48 hrs by sulforhodamine B assay relative to control; settings: read-out: Activity
[23] = test system: MDA-MB-231; test: Growth inhibition of human MDA-MB-231 cells assessed as cell growth at 100 uM incubated for 48 hrs by sulforhodamine B assay relative to control; settings: read-out: Activity
[24] = test system: T47D; test: Growth inhibition of human T47D cells assessed as cell growth at 100 uM incubated for 48 hrs by sulforhodamine B assay relative to control; settings: read-out: Activity
[25] = test system: RPMI-8226; test: Growth inhibition of human RPMI-8226 cells incubated for 48 hrs by sulforhodamine B assay
Summary of the method: (§2)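 NCI DTP 60-line human tumour panel. Dose-response curves were run only for ligands active in the initial 10 µM screen. GI50 (concentration giving 50% of maximal inhibition of proliferation) and TGI (concentration giving total growth inhibition) were derived from these curves.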

[26] = test system: NCI-H226; test: Growth inhibition of human NCI-H226 cells incubated for 48 hrs by sulforhodamine B assay
Summary of the method: (§3)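 NCI60 panel at the NCI Developmental Therapeutics Program. Only compounds active in the 10 µM screen went to dose-response testing. GI50, the concentration giving 50% of maximal inhibition of proliferation, and TGI, the concentration giving total growth inhibition, were derived from the dose-response curves.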

[27] = test system: NCI-H322M; test: Growth inhibition of human NCI-H322M cells incubated for 48 hrs by sulforhodamine B assay; summary of the method: as §3
[28] = test system: UACC-257; test: Growth inhibition of human UACC-257 cells incubated for 48 hrs by sulforhodamine B assay; summary of the method: as §2
[29] = test system: IGROV-1; test: Growth inhibition of human IGROV-1 cells incubated for 48 hrs by sulforhodamine B assay; summary of the method: as §3
[30] = test system: OVCAR-8; test: Growth inhibition of human OVCAR-8 cells incubated for 48 hrs by sulforhodamine B assay; summary of the method: as §2
[31] = test system: SK-OV-3; test: Growth inhibition of human SK-OV-3 cells incubated for 48 hrs by sulforhodamine B assay; summary of the method: as §2
[32] = test system: SN12C; test: Growth inhibition of human SN12C cells incubated for 48 hrs by sulforhodamine B assay; summary of the method: as §2
[33] = test system: DU-145; test: Growth inhibition of human DU-145 cells incubated for 48 hrs by sulforhodamine B assay; summary of the method: as §1
[34] = test system: MDA-MB-468; test: Growth inhibition of human MDA-MB-468 cells incubated for 48 hrs by sulforhodamine B assay; summary of the method: as §3
[35] = read-out: LC50 (the source's name)

## CN1CCc2nc3sc(C(N)=O)c(N)c3c(-c3cccs3)c2C1
[1]
  growth at 0.01 µM: 93%
[2]
  growth at 0.01 µM: 95%
[3]
  growth at 0.01 µM: 106%
[4]
  growth at 0.01 µM: 106%
[5]
  growth at 0.01 µM: 111%
[6]
  growth at 0.01 µM: 106%
[7]
  growth at 0.01 µM: 97%
[8]
  growth at 0.1 µM: 107%
[9]
  growth at 0.1 µM: 116%
[10]
  growth at 0.1 µM: 110%
[11]
  growth at 0.1 µM: 111%
[12]
  growth at 0.1 µM: 95%
[13]
  growth at 1 µM: 85%
[14]
  growth at 1 µM: 90%
[15]
  growth at 1 µM: 56%
[16]
  growth at 1 µM: 131%
[17]
  growth at 1 µM: 91%
[18]
  growth at 1 µM: 92%
[19]
  growth at 1 µM: 84%
[20]
  growth at 100 µM: -1%
[21]
  growth at 100 µM: -18%
[22]
  growth at 100 µM: 9%
[23]
  growth at 100 µM: 26%
[24]
  growth at 100 µM: 2%
[25]
  GI50: 4.41 µM
  LC50: > 100 µM
  TGI: > 100 µM
[26]
  GI50: 3.16 µM
  TGI: > 100 µM
[26]; [35]
  CC50: > 100 µM
[27]
  GI50: 3.85 µM
  TGI: 88.5 µM
[27]; [35]
  CC50: > 100 µM
[28]
  GI50: 4 µM
  LC50 (concentration killing 50% of cells): > 100 µM
  TGI: > 100 µM
[29]
  GI50: 5.16 µM
  LC50: > 100 µM
  TGI: > 100 µM
[30]
  GI50: 2.7 µM
  TGI: > 100 µM
[30]; [35]
  CC50: > 100 µM
[31]
  GI50: 3.35 µM
  TGI: > 100 µM
[31]; [35]
  CC50: > 100 µM
[32]
  GI50: 2.69 µM
  TGI: > 100 µM
[32]; [35]
  CC50: > 100 µM
[33]
  GI50: 3.91 µM
  TGI: 86.9 µM
[33]; [35]
  CC50: > 100 µM
[34]
  GI50: 1.75 µM
  TGI: 4.86 µM
[34]; [35]
  CC50: 41.7 µM
